Key:
[1] = species: Rattus norvegicus; test: Regional uptake of [18F]AFA in hippocampus of rat pretreated with compound 7e; n=3; assay type: functional, organism-based; conditions: tested as the 18F-labelled form
[2] = species: Rattus norvegicus; test: Regional uptake of [18F]AFA in hypothalamus of rat pretreated with compound 7e; n=3; assay type: functional, organism-based; conditions: tested as the 18F-labelled form
[3] = species: Rattus norvegicus; test: Regional uptake of [18F]-AFA in blood of rat pretreated with compound citalopram; n=3; assay type: functional, organism-based; conditions: tested as the 18F-labelled form
Method in brief: (§1)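 Male Sprague-Dawley rats, three per group, received blocker (2 mg/kg iv in saline) or saline only (controls) 10–15 min before about 20 µCi of tail-vein F-18 radioligand. Killed 60 min after tracer. Blood and brain regions weighed and gamma-counted. %ID/g was decay- and tail-corrected; mean ± SD.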

[4] = species: Rattus norvegicus; test: Regional uptake of [18F]AFA in blood of rat pretreated with compound nisoxetine; n=3; assay type: functional, organism-based; conditions: tested as the 18F-labelled form; method in brief: as §1
[5] = species: Rattus norvegicus; test: Regional uptake of [18F]AFA in frontal cortex of rat pretreated with compound 7e; n=3; assay type: functional, organism-based; conditions: tested as the 18F-labelled form
[6] = species: Rattus norvegicus; test: Regional uptake of [18F]-AFA in striatum of rat pretreated with compound GBR-12935; n=3; assay type: functional, organism-based; conditions: tested as the 18F-labelled form; method in brief: as §1
[7] = species: Rattus norvegicus; test: Regional uptake of [18F]AFA in thalamus of rat pretreated with compound GBR-12935; n=3; assay type: functional, organism-based; conditions: tested as the 18F-labelled form; method in brief: as §1
[8] = species: Rattus norvegicus; test: Regional uptake of [18F]AFA in striatum of rat pretreated with compound citalopram; n=3; assay type: functional, organism-based; conditions: tested as the 18F-labelled form; method in brief: as §1
[9] = species: Rattus norvegicus; test: Regional uptake of [18F]AFA in striatum of rat pretreated with compound nisoxetine; n=3; assay type: functional, organism-based; conditions: tested as the 18F-labelled form; method in brief: as §1
[10] = species: Rattus norvegicus; test: Regional uptake of [18F]AFA in thalamus of rat pretreated with compound citalopram; n=3; assay type: functional, organism-based; conditions: tested as the 18F-labelled form; method in brief: as §1
[11] = species: Rattus norvegicus; test: Regional uptake of [18F]AFA in thalamus of rat pretreated with compound nisoxetine; n=3; assay type: functional, organism-based; conditions: tested as the 18F-labelled form; method in brief: as §1
[12] = species: Rattus norvegicus; test: Regional uptake of [18F]AFA in hippocampus of rat pretreated with compound GBR-12935; n=3; assay type: functional, organism-based; conditions: tested as the 18F-labelled form; method in brief: as §1
[13] = species: Rattus norvegicus; test: Regional uptake of [18F]AFA in cerebellum of rat pretreated with compound citalopram; n=3; assay type: functional, organism-based; conditions: tested as the 18F-labelled form; method in brief: as §1
[14] = species: Rattus norvegicus; test: Regional uptake of [18F]AFA in cerebellum of rat pretreated with compound nisoxetine; n=3; assay type: functional, organism-based; conditions: tested as the 18F-labelled form; method in brief: as §1
[15] = species: Rattus norvegicus; test: Regional uptake of [18F]AFA in hypothalamus of rat pretreated with compound GBR-12935; n=3; assay type: functional, organism-based; conditions: tested as the 18F-labelled form; method in brief: as §1
[16] = species: Rattus norvegicus; test: Regional uptake of [18F]AFA in hippocampus of rat pretreated with compound citalopram; n=3; assay type: functional, organism-based; conditions: tested as the 18F-labelled form; method in brief: as §1
[17] = species: Rattus norvegicus; test: Regional uptake of [18F]AFA in hippocampus of rat pretreated with compound nisoxetine; n=3; assay type: functional, organism-based; conditions: tested as the 18F-labelled form; method in brief: as §1
[18] = species: Rattus norvegicus; test: Regional uptake of [18F]AFA in frontal cortex of rat pretreated with compound GBR-12935; n=3; assay type: functional, organism-based; conditions: tested as the 18F-labelled form; method in brief: as §1
[19] = species: Rattus norvegicus; test: Regional uptake of [18F]-AFA in hypothalamus of rat pretreated with compound nisoxetine; n=3; assay type: functional, organism-based; conditions: tested as the 18F-labelled form; method in brief: as §1
[20] = species: Rattus norvegicus; test: Regional uptake of [18F]AFA in frontal cortex of rat pretreated with compound citalopram; n=3; assay type: functional, organism-based; conditions: tested as the 18F-labelled form; method in brief: as §1
[21] = species: Rattus norvegicus; test: Regional uptake of [18F]AFA in frontal cortex of rat pretreated with compound nisoxetine; n=3; assay type: functional, organism-based; conditions: tested as the 18F-labelled form; method in brief: as §1
[22] = molecular target: Sodium-dependent serotonin transporter (Homo sapiens, UniProt P31645); test: In vitro displacement of [3H]paroxetine from human serotonin transporter expressed in HEK293 cells; assay type: cell-based
Sodium-dependent serotonin transporter, sequence (P31645 whole entry): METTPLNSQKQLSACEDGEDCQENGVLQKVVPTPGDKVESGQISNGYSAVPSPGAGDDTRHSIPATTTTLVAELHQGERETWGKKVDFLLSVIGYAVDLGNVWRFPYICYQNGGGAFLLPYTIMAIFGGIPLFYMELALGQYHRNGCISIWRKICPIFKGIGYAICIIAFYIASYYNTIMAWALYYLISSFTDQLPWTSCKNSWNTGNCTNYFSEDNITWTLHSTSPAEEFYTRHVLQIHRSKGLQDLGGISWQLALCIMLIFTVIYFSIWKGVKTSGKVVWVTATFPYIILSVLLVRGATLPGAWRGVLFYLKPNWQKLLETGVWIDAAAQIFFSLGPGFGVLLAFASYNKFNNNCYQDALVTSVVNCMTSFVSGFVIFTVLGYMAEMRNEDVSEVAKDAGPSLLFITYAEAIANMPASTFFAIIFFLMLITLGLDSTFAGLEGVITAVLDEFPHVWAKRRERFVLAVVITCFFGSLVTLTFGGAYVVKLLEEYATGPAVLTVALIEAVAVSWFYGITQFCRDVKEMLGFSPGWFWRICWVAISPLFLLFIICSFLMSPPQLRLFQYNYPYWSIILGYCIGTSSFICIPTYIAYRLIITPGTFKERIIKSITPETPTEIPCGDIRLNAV

[23] = species: Rattus norvegicus; test: Regional uptake of [18F]AFA in thalamus of rat pretreated with compound 7e; n=3; assay type: functional, organism-based; conditions: tested as the 18F-labelled form
[24] = species: Rattus norvegicus; test: Regional uptake of [18F]AFA in cerebellum of rat pretreated with compound GBR-12935; n=3; assay type: functional, organism-based; conditions: tested as the 18F-labelled form; method in brief: as §1
[25] = species: Rattus norvegicus; test: Regional uptake of [18F]AFA in hypothalamus of rat pretreated with compound citalopram; n=3; assay type: functional, organism-based; conditions: tested as the 18F-labelled form; method in brief: as §1

`CN(C)Cc1ccccc1Sc1ccc(CCF)cc1N` showed an Uptake [1] of 0.11 %ID/g, an Uptake [2] of 0.15 %ID/g and an Uptake [3] of 0.08 %ID/g. It also gave an Uptake [4] of 0.06 %ID/g, an Uptake [5] of 0.1 %ID/g and an Uptake [6] of 0.2 %ID/g. It also gave an Uptake [7] of 0.25 %ID/g, an Uptake [8] of 0.09 %ID/g and an Uptake [9] of 0.21 %ID/g. For the same compound, the Uptake [10] was 0.11 %ID/g, the Uptake [11] was 0.29 %ID/g and the Uptake [12] was 0.18 %ID/g. For the same compound, the Uptake [13] was 0.06 %ID/g, the Uptake [14] was 0.07 %ID/g and the Uptake [15] was 0.32 %ID/g. It also gave an Uptake [16] of 0.09 %ID/g, an Uptake [17] of 0.17 %ID/g and an Uptake [18] of 0.17 %ID/g. For the same compound, the Uptake [19] was 0.33 %ID/g, the Uptake [20] was 0.08 %ID/g and the Uptake [21] was 0.19 %ID/g. The Ki [22] was 1.83 nM, the Uptake [23] was 0.14 %ID/g and the Uptake [24] was 0.06 %ID/g. For the same compound, the Uptake [25] was 0.12 %ID/g.

Source: ChEMBL document CHEMBL1145212, “Fluorinated diaryl sulfides as serotonin transporter ligands: synthesis, structure-activity relationship study, and in vivo evaluation of fluorine-18-labeled compounds as PET imaging agents” (J Med Chem, 2005)
